ChEMBL document CHEMBL4513216, “Probing the Open Global Health Chemical Diversity Library for Multistage-Active Starting Points for Next-Generation Antimalarials” (ACS Infect Dis, 2020)

Experiment: Toxicity liver stage against HepG2, at 10uM
Assay type: cell-based
Set-up: test concentration 10 uM, cell line HepG2-A16-CD81EGFP
Details: human, HepG2-A16-CD81EGFP cells; read-out: INHIBITION
Summary of the method: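 Uninfected HepG2-A16-CD81EGFP cells, 3 × 10^3 per well, 1536-well, plated on prespotted compound at 10 μM final, parasite-free screening media added to match infected plates; puromycin 10 μM positive, DMSO 0.5% negative; run in parallel with 48 h PbLuc assay at 37 °C, 5% CO2; viability by CellTiter-Glo luminescence, normalized to controls.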

In the case of `Cn1c2ccccc2c2ncn(CCCN3CCOCC3)c(=O)c21`, the cytotoxicity at 10 µM is reported as 18.3%.
With `Cc1ccc2c(c1)nc1n2[C@@H](CNC(=O)c2cncnc2)COC1` the cytotoxicity at 10 µM was 5.6%.
With `Cc1ccc(-c2cn3c(n2)CO[C@@H](CNCc2cnn(C)c2)C3)cc1` the cytotoxicity at 10 µM was -1.23%.
Work on `COCCN1CC(O)CN(C(=O)c2ccc(SC)cc2)CC1=O` (stereo not given) yielded a cytotoxicity at 10 µM of -0.53%.
Work on `CC(C)COC(=O)N1CC(=O)N(CCCc2ccccc2)CC(O)C1` (stereo not given) yielded a cytotoxicity at 10 µM of 0.853%.
For `COCCNC(=O)CCN1C(=O)CC2(CCCC2)C1=O`, the cytotoxicity at 10 µM was 2.34%.
`CC(C)(C)c1csc(CN2CCN(S(=O)(=O)c3cccnc3)CC2)n1` showed a cytotoxicity at 10 µM of 3.21%.
With `CS(=O)(=O)N1CCOC2(CCN(c3ncccn3)CC2)c2ccccc21` the cytotoxicity at 10 µM was -1.52%.
Compound `CCC(CC)CN1C[C@@H]2OCCN(Cc3cnn(C)c3)[C@@H]2C1` has a cytotoxicity at 10 µM of -144%.
`O=C(NCC1CC1)C1CN(C(=O)c2cnccn2)CC12CCOCC2` (stereo not given) showed a cytotoxicity at 10 µM of 8.27%.
Compound `c1ccc(N2CCCC3(CCN(Cc4nccs4)C3)C2)nc1` (stereo not given) has a cytotoxicity at 10 µM of 6.94%.
In the case of `CS(=O)(=O)Nc1cnn(Cc2cccc(Cl)c2)c1`, the cytotoxicity at 10 µM is reported as -2.44%.
Compound `COc1ccc(CNc2cc3[nH]c(O)nc3cc2C)cc1` has a cytotoxicity at 10 µM of 18.1%.
`CCCc1nc(CN(C)CCOc2ccccc2)cs1` showed a cytotoxicity at 10 µM of -8.53%.
Compound `COc1c(C(=O)NCC(C)Sc2ccccc2)c(C)nn1C` (stereo not given) has a cytotoxicity at 10 µM of 12.1%.
For `O=C(NCc1cscn1)NC1CCN(c2ncccc2Cl)C1` (stereo not given), the cytotoxicity at 10 µM was -1.24%.
In the case of `COc1c(F)cc(CN2CCCC3(CC2)CNC(=O)O3)cc1Cl` (stereo not given), the cytotoxicity at 10 µM is reported as 0.465%.
`Cc1cc(C)n(C2CN(C(=O)Cn3c(C)cc(=O)c4ccccc43)C2)n1` showed a cytotoxicity at 10 µM of -5.56%.
For `COc1ccc(-c2ccnc(N)c2)c(C)c1`, the cytotoxicity at 10 µM was 6.63%.
`CC(=O)NCCNc1cc(C)nc2cc(C)nn12` showed a cytotoxicity at 10 µM of -6.91%.
Compound `Cc1nc(N(C)CCN(C)C)c2cnn(C)c2n1` has a cytotoxicity at 10 µM of 4.63%.
`Cc1noc(C(C)C)c1C(=O)NCc1ccc(N(C)C)c(F)c1` showed a cytotoxicity at 10 µM of 1.17%.
`Cc1cc(C)c(CNC(=O)NCC(O)c2ccc(Cl)cc2)c(=O)[nH]1` (stereo not given) gave a cytotoxicity at 10 µM of -7.03%.
`Cc1cc(C)c(CNC(=O)NCc2cc(F)cc(F)c2)c(=O)[nH]1` gave a cytotoxicity at 10 µM of -4.98%.
Compound `CC(C)(C)c1ncc(C(=O)NCCNC(=O)c2ccc(O)cc2)s1` has a cytotoxicity at 10 µM of 45.3%.
With `CN(C)c1cc(C(=O)N2CCCN(Cc3nccn3C)CC2)ccn1` the cytotoxicity at 10 µM was -1.56%.
Work on `COc1ccccc1C(NCc1ccc(SC)cc1)c1nccn1C` (stereo not given) yielded a cytotoxicity at 10 µM of -11.6%.
With `O=C(CCCNc1ncccn1)Nc1cc(C(F)(F)F)c[nH]c1=O` the cytotoxicity at 10 µM was -1.34%.
With `Cc1nc(C)n(C2CCCN(C(=O)c3cc(C4CC4)on3)C2)n1` (stereo not given) the cytotoxicity at 10 µM was -3.87%.
In the case of `N#Cc1cccnc1N1CCCN(C(=O)CCn2cccn2)CC1`, the cytotoxicity at 10 µM is reported as 2.81%.
`CN(C)Cc1nc(C(C)(C)NC(=O)C2CC(=O)N(CC3CC3)C2)no1` (stereo not given) gave a cytotoxicity at 10 µM of -5.9%.
`CCOc1cc(C)nc(N2CCN(C(=O)c3ccnn3C)CC2)n1` showed a cytotoxicity at 10 µM of -4.37%.
In the case of `CCOC(=O)NC(C(=O)NCc1ccc(N2CCCCC2)nc1)C(C)C` (stereo not given), the cytotoxicity at 10 µM is reported as -6.09%.
With `O=C(O)C1(Cc2cccc(-c3cccs3)c2)CCCNC1` (stereo not given) the cytotoxicity at 10 µM was 4.43%.
With `O=C(NCc1ccco1)[C@@]12CCO[C@@H]1CCN(C1CCC1)C2` the cytotoxicity at 10 µM was 12.3%.
Work on `CN(C)Cc1cn2c(n1)CN(CC1CCCC1)CC2` yielded a cytotoxicity at 10 µM of -149%.
With `CN(C)CCN1CC[C@@H]2O[C@@H](COCC(=O)N3CCCC3)CC[C@@H]21` the cytotoxicity at 10 µM was -1.78%.
With `Cc1cccc(CN2C[C@H](OCc3csc(C)n3)[C@H]3COC[C@H]32)n1` the cytotoxicity at 10 µM was 3.22%.
Compound `Cc1cccc(CN2Cc3[nH]nc(COCCO)c3C2)n1` has a cytotoxicity at 10 µM of 0.442%.
In the case of `Cc1cccc(CO[C@@H]2C[C@H]3CN(c4ncccn4)CCN3C2)n1`, the cytotoxicity at 10 µM is reported as 1.39%.
In the case of `O=C(c1ccco1)N1CCc2ncnc(Oc3cccnc3)c2CC1`, the cytotoxicity at 10 µM is reported as -2.86%.
In the case of `CCOC1CC2(CCN(Cc3cccn3C)CC2)C1`, the cytotoxicity at 10 µM is reported as -149%.
With `COCC(=O)N1CCc2c(nnn2C)C1COCCN1CCCC1` (stereo not given) the cytotoxicity at 10 µM was 11.6%.
`Cn1cc(CN2CCC3(CCCN3Cc3cccnc3)CC2)cn1` gave a cytotoxicity at 10 µM of 2.43%.
For `CC(C)N(C)Cc1cncc2c1CCN(C(=O)c1ccc[nH]1)C2`, the cytotoxicity at 10 µM was 3.73%.
